The results in this text go back to ChEMBL document CHEMBL1157558, “Design, asymmetric synthesis, and evaluation of pseudosymmetric sulfoximine inhibitors against HIV-1 protease” (Bioorg Med Chem, 2010).

Each structure is given as a SMILES string.

One may read the inhibition as the percentage by which the read-out fell short of the control. The IC50 is the concentration needed to halve the response being measured.

For test [1], the target named is Protease (Human immunodeficiency virus 1) (UniProt Q9YQ12). The test is described as follows: Inhibition of recombinant HIV1 protease at 10 uM by HPLC method. In a few lines: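 Recombinant HIV-1 protease with HIV-1 Protease Substrate III in 50 mM sodium acetate pH 4.9, 200 mM NaCl, 5 mM DTT, 10% glycerol; inhibitors added from DMSO (5% v/v final). Enzyme addition starts the reaction, run 3.5 min at 37 °C, then quenched with 10% TFA. Substrate conversion is read by reverse-phase C18 HPLC (5–50% acetonitrile, 0.1% TFA), against inhibitor-free 5% DMSO baseline.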
Chain of Protease (Human immunodeficiency virus 1) (Q9YQ12 as listed by the source): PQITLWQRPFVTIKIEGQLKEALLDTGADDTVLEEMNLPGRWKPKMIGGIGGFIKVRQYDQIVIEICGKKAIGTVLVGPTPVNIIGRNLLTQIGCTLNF

The test system of test [2] is Human immunodeficiency virus 1. The test is described as follows: Antiviral activity against HIV1 assessed as inhibition of viral infection at 10 uM by cell-based assay. It counts as functional.
The subject of test [3] is Human immunodeficiency virus 1. The test is described as follows: Antiviral activity against HIV1 assessed as inhibition of viral infection by cell-based assay. It is filed as functional, organism-based.

`N=[S+]([O-])(C[C@H](Cc1ccccc1)C(=O)N[C@@H](CO)c1ccccc1)C[C@H](Cc1ccccc1)C(=O)N[C@@H](CO)c1ccccc1`: in test [1], the inhibition stood at 87%. Moreover, the inhibition at 10 µM in test [2] is 0%.
In the same order, the values of `O=C(N[C@@H](CO)c1ccccc1)[C@@H](CSC[C@@H](Cc1ccccc1)C(=O)N[C@@H](CO)c1ccccc1)Cc1ccccc1` are 51% and 15.4%.
On to `O=C(N[C@H](CO)c1ccccc1)[C@@H](CSC[C@@H](Cc1ccccc1)C(=O)N[C@H](CO)c1ccccc1)Cc1ccccc1`, for which the inhibition in test [1] was determined as 41%. The inhibition at 10 µM in test [2] came out at 1.4%.
In the same order, the values of `O=C(N[C@H](CO)c1ccccc1)[C@@H](Cc1ccccc1)C[S+]([O-])C[C@H](Cc1ccccc1)C(=O)N[C@H](CO)c1ccccc1` are 50% and 2.5%.
In the case of `CNC(=O)[C@@H](NC(=O)[C@@H](CSC[C@@H](Cc1ccccc1)C(=O)N[C@H](C(=O)NC)C(C)C)Cc1ccccc1)C(C)C`, the inhibition in test [1] was found to be 87%. For the same compound, the inhibition at 10 µM in test [2] stood at 12.6%.
With `CN=[S+]([O-])(C[C@H](Cc1ccccc1)C(=O)N[C@@H]1c2ccccc2C[C@@H]1O)C[C@H](Cc1ccccc1)C(=O)N[C@@H]1c2ccccc2C[C@@H]1O`, the IC50 in test [3] is > 10 µM.
`CNC(=O)[C@H](NC(=O)[C@@H](Cc1ccccc1)C[S+]([O-])C[C@H](Cc1ccccc1)C(=O)N[C@@H](C(=O)NC)C(C)C)C(C)C`: in test [1], the inhibition amounted to 90%. Also, in test [2], the inhibition at 10 µM worked out at 2.1%.
For `CNC(=O)[C@H](NC(=O)[C@@H](Cc1ccccc1)C[S+](=N)([O-])C[C@H](Cc1ccccc1)C(=O)N[C@@H](C(=O)NC)C(C)C)C(C)C`, the inhibition in test [1] came out at 99%. The inhibition at 10 µM in test [2] is 5.5%.
For `N=[S+]([O-])(C[C@H](Cc1ccccc1)C(=O)N[C@H](CO)c1ccccc1)C[C@H](Cc1ccccc1)C(=O)N[C@H](CO)c1ccccc1` the same measures were 54% and 0%.
For `O=C(N[C@@H](CO)c1ccccc1)[C@@H](Cc1ccccc1)C[S+]([O-])C[C@H](Cc1ccccc1)C(=O)N[C@@H](CO)c1ccccc1` the same measures were 47% and 0%.
